Key:
[1] = biological target: Gonadotropin-releasing hormone receptor (Homo sapiens, UniProt P30968, H306A); test: Displacement of [His5, D-Tyr6]GnRH from GnRHR H306A mutant expressed in COS7 cells; type: cell-based, COS-7
Summary of the method: (§1)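 Human GnRH-R mutants (all in F272(6.40)L background) electroporated into COS-7 cells. Membranes taken 36-48 h later and lysed by nitrogen cavitation. Shaken 2 h at room temperature, then filtered and scintillation counted.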

[2] = biological target: Gonadotropin-releasing hormone receptor (Homo sapiens, UniProt P30968, D302A); test: Displacement of [His5, D-Tyr6]GnRH from GnRHR D302A mutant expressed in COS7 cells; type: cell-based, COS-7; summary of the method: as §1
[3] = biological target: Gonadotropin-releasing hormone receptor (Homo sapiens, UniProt P30968, H306E); test: Displacement of [His5, D-Tyr6]GnRH from GnRHR H306E mutant expressed in COS7 cells; type: cell-based, COS-7; summary of the method: as §1
[4] = biological target: Gonadotropin-releasing hormone receptor (Homo sapiens, UniProt P30968, F272L); test: Displacement of [125I]-His5, D-Tyr6]GnRH from GnRHR F272L mutant expressed in COS7 cells; type: cell-based, COS-7; summary of the method: as §1
[5] = biological target: Gonadotropin-releasing hormone receptor (Homo sapiens, UniProt P30968, L300A); test: Displacement of [His5, D-Tyr6]GnRH from GnRHR L300A mutant expressed in COS7 cells; type: cell-based, COS-7; summary of the method: as §1
[6] = biological target: Gonadotropin-releasing hormone receptor (Homo sapiens, UniProt P30968, Y290L); test: Displacement of [His5, D-Tyr6]GnRH from GnRHR Y290L mutant expressed in COS7 cells; type: cell-based, COS-7; summary of the method: as §1
[7] = biological target: Gonadotropin-releasing hormone receptor (Homo sapiens, UniProt P30968, D302N); test: Displacement of [His5, D-Tyr6]GnRH from GnRHR D302N mutant expressed in COS7 cells; type: cell-based, COS-7; summary of the method: as §1
[8] = biological target: Gonadotropin-releasing hormone receptor (Homo sapiens, UniProt P30968, F309L); test: Displacement of [His5, D-Tyr6]GnRH from GnRHR F309L mutant expressed in COS-7 cells; type: cell-based; summary of the method: as §1
[9] = biological target: Gonadotropin-releasing hormone receptor (Homo sapiens, UniProt P30968, N27A); test: Displacement of [His5, D-Tyr6]GnRH from GnRHR N27A mutant expressed in COS7 cells; type: cell-based, COS-7; summary of the method: as §1
[10] = biological target: Gonadotropin-releasing hormone receptor (Homo sapiens, UniProt P30968, Y284L); test: Displacement of [His5, D-Tyr6]GnRH from GnRHR Y284L mutant expressed in COS7 cells; type: cell-based, COS-7; summary of the method: as §1
[11] = biological target: Gonadotropin-releasing hormone receptor (Homo sapiens, UniProt P30968, Q208E); test: Displacement of [His5, D-Tyr6]GnRH from GnRHR Q208E mutant expressed in COS7 cells; type: cell-based, COS-7; summary of the method: as §1
[12] = biological target: Gonadotropin-releasing hormone receptor (Homo sapiens, UniProt P30968, M24I); test: Displacement of [His5, D-Tyr6]GnRH from GnRHR M24I mutant expressed in COS7 cells; type: cell-based, COS-7; summary of the method: as §1
[13] = biological target: Gonadotropin-releasing hormone receptor (Homo sapiens, UniProt P30968, F309Q); test: Displacement of [His5, D-Tyr6]GnRH from GnRHR F309Q mutant expressed in COS7 cells; type: cell-based, COS-7; summary of the method: as §1
[14] = biological target: Gonadotropin-releasing hormone receptor (Homo sapiens, UniProt P30968, F313L); test: Displacement of [His5, D-Tyr6]GnRH from GnRHR F313L mutant expressed in COS7 cells; type: cell-based, COS-7; summary of the method: as §1
Sequence of Gonadotropin-releasing hormone receptor (Homo sapiens, UniProt P30968, F313L) (P30968 whole entry F313L): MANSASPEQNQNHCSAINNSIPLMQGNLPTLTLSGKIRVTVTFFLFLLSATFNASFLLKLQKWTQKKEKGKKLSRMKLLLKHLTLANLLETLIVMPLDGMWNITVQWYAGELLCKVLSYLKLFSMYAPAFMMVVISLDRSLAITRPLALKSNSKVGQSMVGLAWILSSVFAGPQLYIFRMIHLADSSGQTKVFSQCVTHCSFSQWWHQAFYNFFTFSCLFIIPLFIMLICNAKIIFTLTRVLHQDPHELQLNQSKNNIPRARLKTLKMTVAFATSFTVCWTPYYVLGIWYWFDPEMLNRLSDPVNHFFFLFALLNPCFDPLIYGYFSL

Sequence of Gonadotropin-releasing hormone receptor (Homo sapiens, UniProt P30968, D302N) (P30968 whole entry D302N): as the sequence (P30968 whole entry F313L) above, with D302N, L313F counted along it
Sequence of Gonadotropin-releasing hormone receptor (Homo sapiens, UniProt P30968, D302A) (P30968 whole entry D302A): as the sequence (P30968 whole entry F313L) above, with D302A, L313F counted along it
Sequence of Gonadotropin-releasing hormone receptor (Homo sapiens, UniProt P30968, F309L) (P30968 whole entry F309L): as the sequence (P30968 whole entry F313L) above, with F309L, L313F counted along it
Sequence of Gonadotropin-releasing hormone receptor (Homo sapiens, UniProt P30968, F309Q) (P30968 whole entry F309Q): as the sequence (P30968 whole entry F313L) above, with F309Q, L313F counted along it
Sequence of Gonadotropin-releasing hormone receptor (Homo sapiens, UniProt P30968, Y284L) (P30968 whole entry Y284L): as the sequence (P30968 whole entry F313L) above, with Y284L, L313F counted along it
Sequence of Gonadotropin-releasing hormone receptor (Homo sapiens, UniProt P30968, H306E) (P30968 whole entry H306E): as the sequence (P30968 whole entry F313L) above, with H306E, L313F counted along it
Sequence of Gonadotropin-releasing hormone receptor (Homo sapiens, UniProt P30968, N27A) (P30968 whole entry N27A): as the sequence (P30968 whole entry F313L) above, with N27A, L313F counted along it
Sequence of Gonadotropin-releasing hormone receptor (Homo sapiens, UniProt P30968, Q208E) (P30968 whole entry Q208E): as the sequence (P30968 whole entry F313L) above, with Q208E, L313F counted along it
Sequence of Gonadotropin-releasing hormone receptor (Homo sapiens, UniProt P30968, H306A) (P30968 whole entry H306A): as the sequence (P30968 whole entry F313L) above, with H306A, L313F counted along it
Sequence of Gonadotropin-releasing hormone receptor (Homo sapiens, UniProt P30968, L300A) (P30968 whole entry L300A): as the sequence (P30968 whole entry F313L) above, with L300A, L313F counted along it
Sequence of Gonadotropin-releasing hormone receptor (Homo sapiens, UniProt P30968, M24I) (P30968 whole entry M24I): as the sequence (P30968 whole entry F313L) above, with M24I, L313F counted along it
Sequence of Gonadotropin-releasing hormone receptor (Homo sapiens, UniProt P30968, Y290L) (P30968 whole entry Y290L): as the sequence (P30968 whole entry F313L) above, with Y290L, L313F counted along it
Sequence of Gonadotropin-releasing hormone receptor (Homo sapiens, UniProt P30968, F272L) (P30968 whole entry F272L): as the sequence (P30968 whole entry F313L) above, with F272L, L313F counted along it

SMILES	IC50 [1]	IC50 [2]	IC50 [3]	IC50 [4]	IC50 [5]	IC50 [6]	IC50 [7]	IC50 [8]	IC50 [9]	IC50 [10]	IC50 [11]	IC50 [12]	IC50 [13]	IC50 [14]
CN(CCc1ccccn1)Cc1c(-c2ccc([N+](=O)[O-])cc2)sc2c1c(=O)n(-c1ccccc1)c(=O)n2Cc1c(F)cccc1F	240 nM	58 nM	400 nM	52 nM	110 nM	900 nM	40 nM	2650 nM	200 nM	2000 nM	450 nM	> 10000 nM	3600 nM	4500 nM
CN(Cc1ccccc1)Cc1c(-c2ccc([N+](=O)[O-])cc2)sc2c1c(=O)n(-c1ccccc1)c(=O)n2Cc1c(F)cccc1F	3000 nM	1900 nM	> 10000 nM	600 nM	> 10000 nM	1100 nM	1400 nM	> 10000 nM	1600 nM	> 10000 nM	> 10000 nM	> 10000 nM	> 10000 nM	> 10000 nM
CN(CCc1ccccc1)Cc1c(-c2ccc([N+](=O)[O-])cc2)sc2c1c(=O)n(-c1ccccc1)c(=O)n2Cc1c(F)cccc1F	3300 nM	1600 nM	7100 nM	1100 nM	> 10000 nM	1900 nM	1900 nM	> 10000 nM	1300 nM	> 10000 nM	5000 nM	> 10000 nM	> 10000 nM	> 10000 nM
CN(Cc1ccccc1)Cc1c(-c2ccc(NC3=NCCN3)cc2)sc2c1c(=O)n(-c1ccccc1)c(=O)n2Cc1c(F)cccc1F	4400 nM	3300 nM	800 nM	240 nM	1020 nM	350 nM	2100 nM	1800 nM	480 nM	5000 nM	1400 nM	> 10000 nM	5200 nM	> 10000 nM

Second part, the compound after the results:

IC50 [1]	IC50 [2]	IC50 [3]	IC50 [4]	IC50 [5]	IC50 [6]	IC50 [7]	IC50 [8]	IC50 [9]	IC50 [10]	IC50 [11]	IC50 [12]	IC50 [13]	IC50 [14]	SMILES
400 nM	15 nM	800 nM	6 nM	22 nM	20 nM	13 nM	100 nM	26 nM	1500 nM	31 nM	380 nM	220 nM	400 nM	CN(Cc1ccccc1)Cc1c(-c2ccc(NC(=O)c3ccccc3)cc2)sc2c1c(=O)n(-c1ccccc1)c(=O)n2Cc1c(F)cccc1F
600 nM	1100 nM	4000 nM	20 nM	190 nM	70 nM	500 nM	900 nM	30 nM	6000 nM	70 nM	390 nM	1200 nM	1400 nM	CN(Cc1ccccc1)Cc1c(-c2ccc(NC(=O)NCc3ccccc3)cc2)sc2c1c(=O)n(-c1ccccc1)c(=O)n2Cc1c(F)cccc1F
710 nM	390 nM	500 nM	210 nM	1600 nM	390 nM	530 nM	950 nM	370 nM	> 10000 nM	1500 nM	4000 nM	> 10000 nM	> 10000 nM	CN(Cc1ccccc1)Cc1c(-c2ccc(N)cc2)sc2c1c(=O)n(-c1ccccc1)c(=O)n2Cc1c(F)cccc1F
1700 nM	210 nM	1600 nM	29 nM	240 nM	52 nM	160 nM	1100 nM	31 nM	4400 nM	230 nM	2300 nM	2400 nM	2000 nM	CC(=O)Nc1ccc(-c2sc3c(c2CN(C)Cc2ccccc2)c(=O)n(-c2ccccc2)c(=O)n3Cc2c(F)cccc2F)cc1

Reference: ChEMBL document CHEMBL1137348, “Determination of the binding mode of thienopyrimidinedione antagonists to the human gonadotropin releasing hormone receptor using structure-activity relationships, site-directed mutagenesis, and homology modeling” (J Med Chem, 2006)
